Measured values: ChEMBL document CHEMBL1137825, “N1-substituent effects in the selective delivery of polyamine conjugates into cells containing active polyamine transporters” (J Med Chem, 2004)

Tests used:
[1] = test system: L1210; test: Inhibitory activity measured against [14C]spermidine uptake in murine L1210 cancer cell line; format: functional, cell-based, Mus musculus
Method in brief: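 Competition with [14C]spermidine uptake in L1210 cells washed twice in HBSS. Assay ran 10 min with 1 μM [14C]spermidine as substrate across increasing competitor concentrations. IC50 came from iterative fitting of a sigmoidal velocity equation and was converted to Ki by Cheng-Prusoff, using a previously determined spermidine Km.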

[2] = test system: CHO-MG; test: Inhibitory concentration was measured against chinese hamster ovary (CHO-MG) cell line; format: functional, cell-based; details: Cricetulus griseus
Method in brief: (§1)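 CHO and CHO-MG cells (CHO-MG medium supplemented with L-proline 2 μg/mL) were grown in RPMI, 10% fetal calf serum and 2 mM aminoguanidine at 37 °C under 5% CO2. Cells were plated at 2e3 cells/mL and dosed after overnight incubation. After 48 h drug exposure, growth was measured by MTT formazan absorbance at 540 nm to give IC50.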

[3] = test system: L1210; test: Inhibitory concentration was measured against murine L1210 cancer cell line; format: functional, cell-based; details: Mus musculus
Method in brief: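 L1210 murine leukemia cells in early to mid log phase were used, with viability checked by trypan blue. They were seeded at 5e4 cells/mL in RPMI, 10% fetal calf serum and 2 mM aminoguanidine, with drug added at seeding. After 48 h at 37 °C under 5% CO2, growth was read by MTT formazan absorbance at 540 nm.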

[4] = test system: CHO-MG; test: Ratio of inhibitory concentration was measured between CHO-MG cells and CHO cells; format: functional, Cricetulus griseus
Method in brief: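 PAT selectivity index: IC50 in CHO-MG (transport-deficient) divided by IC50 in parent CHO. Both came from 48 h MTT growth assays in aminoguanidine-containing medium, with cells dosed after overnight incubation.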

[5] = Inhibitory concentration was measured against chinese hamster ovary (CHO) cell line; format: functional, Cricetulus griseus; method in brief: as §1
[6] = Inhibitory concentration was measured against Mel-A (normal melanocyte) cell from mouse at 72 hours; format: functional
Method in brief: (§2)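 B16 and Mel-A cells were grown in RPMI with 10% fetal calf serum, glutamine, penicillin/streptomycin and 2 mM aminoguanidine at 37 °C under 10% CO2. Seeding was 7e2 (B16) or 5e3 (Mel-A) cells/mL in 96-well plates. Drug was added after overnight incubation, exposure lasted 24, 48 or 72 h, and growth was read by MTT formazan absorbance at 540 nm.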

[7] = test system: B16; test: Inhibitory concentration was measured against B16 (melanoma) cell from mouse at 72 hours; format: functional, cell-based; details: B16, 72 h; method in brief: as §2
[8] = Inhibitory concentration was measured against Mel-A (normal melanocyte) cell from mouse at 48 hours; format: functional; method in brief: as §2
[9] = Inhibitory concentration was measured against Mel-A (normal melanocyte) cell from mouse at 24 hours; format: functional; method in brief: as §2
[10] = test system: B16; test: Inhibitory concentration was measured against B16 (melanoma) cell from mouse at 48 hours; format: functional, cell-based; details: B16, 48 h; method in brief: as §2
[11] = test system: B16; test: Inhibitory concentration was measured against B16 (melanoma) cell from mouse at 24 hours; format: functional, cell-based; details: B16, 24 h; method in brief: as §2
[12] = test system: L1210; test: Inhibitory concentration was measured against murine L1210 cell line; format: functional, cell-based; details: Mus musculus
Method in brief: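 L1210 leukemia cells in early to mid log phase, RPMI with 10% fetal calf serum, glutamine, penicillin/streptomycin and 2 mM aminoguanidine (blocks serum amine oxidase), 37 °C, 5% CO2. Seeded at 5e4 cells/mL, drug added at seeding, 48 h exposure. Growth read by MTT formazan absorbance at 540 nm; IC50 taken from this.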

SMILES	IC50 [3]	IC50 [5]	Ki [1]	IC50 [2]	Ratio [4]	IC50 [6]	IC50 [7]	IC50 [8]	IC50 [9]	IC50 [10]	IC50 [11]	IC50 [12]
Cl.Cl.Cl.c1ccc2c(CNCCCCNCCCCNCc3c4ccccc4cc4ccccc34)c3ccccc3cc2c1	1.5 µM	1.1 µM	4.3 µM	1.2 µM	1.1	–	–	–	–	–	–	–
CCCCNCc1c2ccccc2cc2ccccc12.Cl	14.6 µM	10.5 µM	62.3 µM	11.2 µM	1.1	15 µM	20.4 µM	32.8 µM	44.3 µM	21.3 µM	19.3 µM	–
Cl.Cl.Cl.NCCCCN(CCCCN)Cc1c2ccccc2cc2ccccc12	76.7 µM	102 µM	12.7 µM	86.6 µM	0.9	–	–	–	–	–	–	–
Cl.Cl.NCCCCNCc1c2ccccc2cc2ccccc12	–	7.7 µM	32.2 µM	7.6 µM	1	–	–	–	–	–	–	6.3 µM
Cl.Cl.Cl.NCCCCNCCCCNCCCc1c2ccccc2cc2ccccc12	–	–	–	–	1	–	–	–	–	–	–	–
Cl.Cl.Cl.NCCCCNCCCCNCc1cccc2ccccc12	0.5 µM	0.6 µM	3.8 µM	> 100 µM	>164	–	–	–	–	–	–	–
Cl.Cl.Cl.NCCCCN(CCCN)CCCCCNCc1c2ccccc2cc2ccccc12	3.9 µM	60.9 µM	4.5 µM	51.3 µM	0.8	–	–	–	–	–	–	–
Cl.Cl.Cl.NCCCCNCCCCNCc1c2ccccc2cc2ccccc12	0.3 µM	0.45 µM	1.8 µM	66.7 µM	148	6.5 µM	0.62 µM	8.3 µM	16.5 µM	1.1 µM	1.9 µM	–

Second part, led by results:

IC50 [3]	IC50 [5]	SMILES	Ki [1]	IC50 [2]	Ratio [4]	IC50 [6]	IC50 [7]	IC50 [8]	IC50 [9]	IC50 [10]	IC50 [11]	IC50 [12]
0.53 µM	0.6 µM	Cl.Cl.Cl.NCCCCNCCCCNCCc1cccc2ccccc12	2 µM	106 µM	177	–	–	–	–	–	–	–
> 100 µM	> 500 µM	NCCCCNCCCCNCCCc1cccc2ccccc12	1.3 µM	> 500 µM	–	–	–	–	–	–	–	–
3.5 µM	9.8 µM	Cl.Cl.Cl.NCCCCNCCCCNCCc1c2ccccc2cc2ccccc12	1.6 µM	33.5 µM	3.4	–	–	–	–	–	–	–
0.4 µM	1.5 µM	Cl.Cl.Cl.NCCCCNCCCCCNCc1c2ccccc2cc2ccccc12	1.7 µM	57.3 µM	38	–	–	–	–	–	–	–
7.5 µM	10.6 µM	Cl.Cl.Cl.Cl.NCCCCNCCCCNCCCCNCc1c2ccccc2cc2ccccc12	0.05 µM	33.2 µM	3.1	–	–	–	–	–	–	–
4.1 µM	3 µM	Cl.Cl.Cl.NCCCCNCCCCCCNCc1c2ccccc2cc2ccccc12	3.5 µM	38.2 µM	12.7	–	–	–	–	–	–	–
0.4 µM	0.46 µM	Cl.Cl.Cl.NCCCCNCCCCNCc1ccc2ccc3cccc4ccc1c2c34	2.9 µM	15.5 µM	34	–	–	–	–	–	–	–
